From ChEMBL document CHEMBL1177752, “Trigoxyphins A-G: diterpenes from Trigonostemon xyphophylloides” (J Nat Prod, 2010) come the findings set out here.

Structures are written as SMILES. Bounds are passed on as bounds.

Type in all cases: functional, cell-based
For one assay, the system named is Bel-7402. The experiment in a line: Cytotoxicity against human Bel7402 cells after 72 hrs by SRB assay. The note with it: Bel-7402, 72 h. On the technique in general: In SRB staining, fixed cells bind dye roughly in proportion to their protein.
A further assay has as its system HL-60. Briefly: Cytotoxicity against human HL60 cells after 72 hrs by MTT assay. The conditions noted are these: HL-60, 72 h. In outline:
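Cells plated in culture medium in 96-well plates, then treated in triplicate with graded compound concentrations for 72 h at 37 °C. MTT (5 mg/mL solution) added for 4 h, followed by 10% SDS/5% isobutanol/12 mM HCl solubilizer.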
A general note: Tetrazolium assays rely on reduction of a dye to a coloured formazan, in cell work by metabolically active cells.

The next assay deals with A549. The experiment in a line: Cytotoxicity against human A549 cells after 72 hrs by SRB assay. The conditions noted are these: A549, 72 h.

In the case of `C=C(C)[C@@]12OC3(c4ccccc4)O[C@@H]1[C@@H]1[C@H](OC(C)=O)[C@@](C)(OC(=O)c4ccccc4)[C@@H](OC(C)=O)[C@@]4(O)[C@@H](C[C@H](C)[C@@H]4OC(C)=O)[C@@]1(O3)[C@H](C)[C@@H]2O` [TRIGOXYPHIN F], in the assay on Bel-7402, the half-maximal inhibitory concentration (IC50) (commonly the concentration that inhibits the measured activity by half) was above 10 µM. On to `C=C(C)[C@@]12OC3(c4ccccc4)O[C@@H]1[C@@H]1[C@@H]4O[C@]4(C)[C@@H](O)[C@]4(O)C(=O)[C@@H](C)C[C@H]4[C@@]1(O3)[C@H](C)[C@@H]2OC(=O)c1ccccc1` [TRIGOXYPHIN B], for which the IC50 in the assay with HL-60 is 0.49 µM; in the assay with A549 it was 4.9 µM; in the assay on Bel-7402 it was above 10 µM. The corresponding values for `COc1cccc2c1C(=O)c1c(O)c3c(c(O)c1C2=O)C[C@@](O)(C(=O)CO)C[C@@H]3O[C@H]1C[C@H](N)[C@H](O)[C@H](C)O1` [DOXORUBICIN] are 0.04 µM, 0.17 µM and 0.12 µM.

Molecule `C=C(C)[C@@]1(OC(C)=O)[C@@H]2OC3(c4ccccc4)O[C@H]1[C@@H](C)[C@@]1(O3)[C@H]2[C@H](OC(C)=O)[C@](C)(OC(=O)c2ccccc2)[C@@H](OC(C)=O)[C@@]2(O)[C@H]1C[C@H](C)[C@@H]2OC(C)=O` [TRIGOXYPHIN E] had an IC50 with Bel-7402 above 10 µM.

As for `Cc1cc2c(cc1O)C1=CC(=O)[C@@H](O)C(C)(C)C1CC2=O` (some centres undefined) [TRIGOXYPHIN G], the half-maximal inhibitory concentration (IC50) in the assay with Bel-7402 is above 10 µM.

For `C=C(C)[C@@]12OC3(c4ccccc4)O[C@@H]1[C@@H]1[C@@H]4O[C@]4(C)[C@@H](O)[C@]4(O)C(=O)C(C)=C[C@H]4[C@@]1(O3)[C@H](C)[C@@H]2OC(=O)c1ccccc1` [TRIGOXYPHIN A], the IC50 was 0.27 µM with HL-60, 7.5 µM in the assay on A549 and above 10 µM in the assay on Bel-7402. `C=C(C)[C@@]12OC3(c4ccccc4)O[C@@H]1[C@@H]1[C@@H]4O[C@]4(C)[C@@H](OC(C)=O)[C@]4(O)C(=O)[C@@H](C)C[C@H]4[C@@]1(O3)[C@H](C)[C@@H]2OC(=O)c1ccccc1` [TRIGOXYPHIN C] returned an IC50 in the assay with Bel-7402 above 10 µM.

In the assay with Bel-7402, `C=C(C)[C@@]1(O)[C@@H]2OC3(c4ccccc4)O[C@H]1[C@@H](C)[C@@]1(O3)[C@H]2[C@H](OC(C)=O)[C@](C)(OC(=O)c2ccccc2)[C@@H](OC(C)=O)[C@@]2(O)[C@H]1C[C@H](C)[C@@H]2OC(C)=O` [TRIGOXYPHIN D] registered an IC50 above 10 µM.
